Most compounds without a hit are left out; they make up all but 2% or so of the library.
CHRM5 agonist = agonists of human muscarinic M5 receptor (CHRM5); P08912; CHO-K1 hM5 cells, Fluo-8 calcium fluorescence; 0% DMSO wells, 100% maximal acetylcholine response; activation, % at 3 µM; hit rate 0.19% among 360,000;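 active = activation above the run's mean over test compounds plus 3 SD, cut at about 23% in these data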;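 also: signal is peak over basal fluorescence ratio across the kinetic read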
Target sequence (P08912 whole entry, looked up): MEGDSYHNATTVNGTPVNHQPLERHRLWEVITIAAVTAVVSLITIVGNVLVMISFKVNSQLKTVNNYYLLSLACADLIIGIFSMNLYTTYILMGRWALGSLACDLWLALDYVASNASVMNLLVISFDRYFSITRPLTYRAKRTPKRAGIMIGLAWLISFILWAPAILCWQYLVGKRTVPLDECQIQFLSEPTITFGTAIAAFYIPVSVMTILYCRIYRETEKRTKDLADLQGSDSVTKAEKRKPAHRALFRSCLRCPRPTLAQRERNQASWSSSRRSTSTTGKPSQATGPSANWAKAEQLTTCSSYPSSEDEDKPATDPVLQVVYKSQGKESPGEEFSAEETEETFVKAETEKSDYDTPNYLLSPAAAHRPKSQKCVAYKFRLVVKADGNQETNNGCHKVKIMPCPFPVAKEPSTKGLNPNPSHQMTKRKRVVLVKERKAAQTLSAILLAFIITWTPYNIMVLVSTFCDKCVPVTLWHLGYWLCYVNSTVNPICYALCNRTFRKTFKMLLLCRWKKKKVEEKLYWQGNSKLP
CHRM5 PAM = positive allosteric modulators of human muscarinic M5 receptor; AID 624038; P08912; CHO-K1 hM5, Fluo-8 calcium, ACh EC20 PAM; 0% = ACh EC20, 100% = ACh EC100; activation, % at 3 µM; hit rate 0.3% among 360,000;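 active = activation above the run cutoff, the mean activation of all test compounds plus 3 SD, cut at about 18% in these data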
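system = human M5 receptor in CHO-K1 cells | reagent = EC20 acetylcholine as agonist stimulus | compound dosing = single-point, 3 µM nominal | incubation = Fluo-8 loading 80 min at 37 °C plus 30 min room temperature | detection = Fluo-8 calcium dye fluorescence, kinetic read | benchmarks = low control EC20 acetylcholine (0%), high control EC100 acetylcholine (100%)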
M1 antag = blocks human M1 muscarinic receptor. P11229. CHO-K1 hM1, Fluo-8 calcium fluorescence, ACh EC80 antagonist. inhibition, % at 3 µM. hit rate 1.3% among 360,000;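 active = percent inhibition above its own plate's cutoff, namely the mean of that plate's compound wells plus 3 SD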;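 also: peak over basal fluorescence ratio during 140 s after agonist addition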
CHRM1 agonist = agonists of human M1 muscarinic receptor; AID 588814; P11229; hit rate 0.33% among 360,000; activation, % at 3 µM; CHO-K1 hM1, Fluo-8 calcium fluorescence, agonist mode; 0% DMSO, 100% acetylcholine EC100;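 active = activation above the run's mean compound activation plus 3 SD, cut at about 16% in these data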;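 also: peak over basal fluorescence ratio within a 140 s kinetic read after compound addition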
CHRM5 antagonist = CHRM5 antagonism in calcium assay; CHO-hM5 cells, Fluo-8 calcium fluorescence, ACh EC80; inhibition, % at 3 µM; hit rate 0.59% among 360,000; AID 624040;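 active = inhibition above a per-plate cutoff, the mean of that plate's test compounds plus 3 SD, cut at about 27% in these data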
CHRM1 PAM = human CHRM1 positive allosteric modulation; P11229; CHO-K1 hM1, Fluo-8 calcium fluorescence, ACh EC20; 0% = ACh EC20, 100% = maximal ACh; activation, % at 3 µM; hit rate 0.088% among 360,000; AID 588819; in the data active = activation above about 19%, passing the limit was not always enough
Hits are given with their value; 0 = inactive; - = no result given.

SMILES	CHRM5 agonist	CHRM5 PAM	M1 antag	CHRM1 agonist	CHRM5 antagonist	CHRM1 PAM
CCC1([N+](=O)[O-])COP(N)(=O)OC1 (centres undefined)	0	0	0	0	0	0
O=C(N/N=C/c1c(O)n(C2CCCCC2)c(=S)[nH]c1=O)c1ccccc1	0	0	0	0	0	0
C[n+]1c(-c2ccccc2)c2cc(N)ccc2c2ccc(N)cc21	0	0	0	0	0	0
C=CCN1Cc2ccccc2-n2nncc2C1	0	0	0	0	0	0
Nc1ccc2ccc3cccc[n+]3c2c1	27	0	0	0	0	0
O=c1[nH]c2ccccc2n1C1CCN(C(CCc2ccccc2)c2nnnn2C2CCCC2)CC1 (centres undefined)	0	0	0	0	0	0
NC(Cc1ccccc1)c1nn[nH]n1 (centres undefined)	0	0	0	0	30	0
CN1CCC(O)(c2ccc(Cl)cc2)C(C(=O)c2ccc(Cl)cc2)C1 (centres undefined)	0	0	30	0	0	0
O=C(Nc1ccccc1Cl)OC1CN2CCC1CC2 (centres undefined)	0	0	54	0	0	0
Cc1ccc(-c2cc(-c3ccc(C)cc3)[n+](-c3ccc(C(=O)[O-])cc3)c(-c3ccc(C)cc3)c2)cc1	0	0	0	0	0	0
Cc1ccc(C(=O)N2CC2C)cc1 (centres undefined)	0	0	0	0	0	0
C=C(C)CC1(CC)C(=O)NC(=S)NC1=O	0	0	0	0	0	0
CC(=O)c1ccc(NC2=NCCCS2)cc1	0	0	0	0	31	0
O=c1[nH]c(=O)n(Cc2ccccc2)c(O)c1C=NCCN1CCNCC1	0	0	33	0	0	0
C1CCC2CCCCC2C1 (centres undefined)	0	0	0	0	0	0
Clc1ccc(OCC#CCN2CCCC2)cc1	0	0	32	0	31	0
Oc1cc(Cl)c(Cl)c(Cl)c1	0	0	23	0	0	0
O=C(Nc1cccc(Cl)c1)OC1CN2CCC1CC2 (centres undefined)	0	0	0	0	29	0
O=c1[nH]c(=S)n(-c2ccccc2Cl)c(O)c1C=NCCN1CCNCC1	0	0	0	39	0	0
NC(Cc1ccccc1)Cc1ccccc1	0	0	0	0	0	0
O=C1CN=C(c2ccc(Cl)cc2)c2oc3ccccc3c2N1	0	0	0	18	0	0
C[N+](C)(C)Cc1ccccc1	89	0	0	76	65	0
Cc1ccc(-c2cc(-c3ccccc3)cc(-c3ccccc3)[n+]2-c2ccccc2)cc1	0	0	78	0	49	0
O=C1Nc2ccccc2C(c2ccccc2)=NC1O (centres undefined)	0	0	0	0	0	0
COc1cccc(C(=O)C2CCCN(Cc3ccc4nonc4c3)C2)c1 (centres undefined)	0	0	0	0	0	0
SMILES	CHRM5 agonist	CHRM5 PAM	M1 antag	CHRM1 agonist	CHRM5 antagonist	CHRM1 PAM
CN1CCc2nc3sc(C#N)c(N)c3c(-c3cccs3)c2C1	0	0	0	0	0	0
O=C1NC(=S)NC(=O)C1=Cc1cccc2cc3ccccc3cc12	0	0	0	0	0	0
O=[N+]([O-])c1cccc(CN2CCN(Cc3ccc(Br)cc3)CC2)c1	0	0	27	0	0	0
COc1ccc(CN2CCCC(C(=O)c3ccc(Cl)cc3)C2)c(OC)c1 (centres undefined)	0	0	39	0	0	0
O=C(Nc1cccc(Cl)c1)OCC#CCN1CCCC1	0	0	62	45	0	0
COc1cccc(C(=O)C2CCCN(Cc3cccc4c3OCO4)C2)c1 (centres undefined)	0	0	65	0	0	0
Nc1ccc(CCN2CCN(c3cccc(C(F)(F)F)c3)CC2)cc1	0	0	0	0	0	0
COc1ccc(CNCCc2c(C)[nH]c3ccc(OC(F)(F)F)cc23)c(OC)c1	0	0	0	0	32	0
CN(C)c1ccc(-[n+]2c(-c3ccccc3)cc(-c3ccccc3)cc2-c2ccccc2)cc1	0	0	56	0	78	0
Cc1cc(C=O)c(C)n1CC1CCCO1 (centres undefined)	0	18	0	0	0	0
CNC(=O)C[C@H]1CC[C@@H]2NC[C@H](O)COC[C@H]2O1	0	0	-	-	0	-
CCCCCN1C(=O)c2cc(OC)ccc2[C@@]2(C(=O)OCC)Cc3cc(Cl)ccc3[C@@H]12	0	0	-	-	0	-
CC(=O)OC1C(O)C2=C3C4(C)C1C(C)(C)C(=O)CC4C3(O)C(OC(C)=O)C1(CC1C)C2=O (centres undefined)	0	0	-	-	0	-
O=C1C2CCN(CC2)[C@@H]1Cc1ccc2ccccc2c1O	0	0	40	0	30	0
c1ccc(Nc2ccc3ccccc3c2)cc1	0	0	0	0	0	0
COc1ccc2oc3c(c2c1)NC(=O)CN=C3c1ccccc1	0	0	0	0	0	0
O=[N+]([O-])NC1=NCN(Cc2ccco2)CN1Cc1ccco1	0	19	0	0	0	0
N#Cc1ccc(NC(=O)CN2CCCC2)cc1Cl	0	0	0	0	0	0
Cc1ccc2c(c1)C1C[N+](C)(CC(=O)c3ccc(Cl)cc3Cl)CCC1N2C(=O)c1ccc(F)cc1 (centres undefined)	0	0	34	0	0	0
O=C(Cc1ccccc1)N1CCN(Cc2ccc(Cl)cc2)CC1	0	22	0	0	0	0
O=C(Nc1ccc(Cl)cc1)OC1CN2CCC1CC2 (centres undefined)	0	0	0	0	31	0
COc1ccc(C(=O)C2CCCN(Cc3ccsc3)C2)cc1OC (centres undefined)	0	0	0	0	0	0
Cc1ccc2c(c1)C1CN(C)CCC1N2C(=O)c1cccs1 (centres undefined)	0	0	0	0	0	0
C[C@]12CCC3C(CC[C@H]4C[C@H](O)CC[C@]34C)C1C[C@@H](CCCCl)[C@@H]2O (some centres undefined)	0	0	0	0	0	0
CN(C)C1CCc2[nH]c3c(F)cc(F)cc3c2C1 (centres undefined)	0	0	35	0	0	0
SMILES	CHRM5 agonist	CHRM5 PAM	M1 antag	CHRM1 agonist	CHRM5 antagonist	CHRM1 PAM
O=C1CC23c4ccccc4N4C(=O)CC5OCC=C6CN1C2CC6C5C43 (centres undefined)	0	0	0	0	0	0
O=[N+]([O-])c1ccc(N2CCCNCC2)c2ncccc12	0	0	82	0	29	0
O=C(NCC1=C(c2ccc3ccccc3c2)C[C@@H]2CC[C@H]1N2Cc1ccco1)c1ccc([N+](=O)[O-])cc1	0	0	43	0	0	0
FC(F)(F)c1ccc2c(c1)N(CCCN1CCN(CCCl)CC1)c1ccccc1S2	0	0	42	0	0	0
N#CC1c2ccccc2-n2nncc2CN1Cc1cc(Cl)cc(Cl)c1 (centres undefined)	0	0	0	0	0	0
O=C(NCC1=C(c2ccc3ccccc3c2)C[C@@H]2CC[C@H]1N2Cc1ccco1)c1ccncc1	0	0	0	0	0	0
O=c1[nH]c(=S)n(-c2ccccc2)c(O)c1C=NCCN1CCNCC1	0	0	0	0	0	0

Screening results (PubChem BioAssay)
